According to ChEMBL document CHEMBL5030534, “Discovery of Novel Anti-Breast-Cancer Inhibitors by Synergistically Antagonizing Microtubule Polymerization and Aryl Hydrocarbon Receptor Expression” (J Med Chem, 2021):
The source made the active and inactive calls. The calls are words filed in the database; no cut-off is given here.

Key:
MCF7 [1] = assay: Induction of ROS generation in human MCF7 cells at 2 nM measured after 24 hrs in presence of N-acetylcysteine by DCFH-DA staining based flow cytometric analysis; format: functional
How it was run: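 MCF-7 seeded 4 × 10⁵ per well for 24 h, then DMSO or 0.5, 1, 2 nM for 24 h. Loaded with DCFH-DA for 30 min in the dark, resuspended in serum-free medium, DCF fluorescence measured by flow cytometry. For scavenger condition, 2.5 mM N-acetyl-L-cysteine pretreatment, then 2 nM for 24 h. Three runs.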

MCF-10A = assay: Antiproliferative activity against human MCF-10A cells assessed as reduction in cell viability incubated for 48 hrs by MTT assay; format: cell-based
How it was run: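 Cells seeded at 5 × 10³ per well, incubated overnight, then exposed to a range of compound concentrations for 48 h. MTT added for 4 h, medium replaced with DMSO, absorbance read at 570 nm. MCF-7, L-O2 grown in DMEM; MCF-10A, MCF-7/ADR in RPMI 1640. Three independent runs.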

[2] = Toxicity in BALB/c nude mouse xenografted with human MCF7 cells assessed as effect on kidney at 0.5 to 1 mg/kg, iv administered every 2 days for 21 days by H and E staining based assay; format: organism-based; settings: in vivo, 504 h, dose 0.5-1 mg/kg, time 21 day
How it was run: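 Nude mice given 6 × 10⁶ MCF-7 cells subcutaneously on right flank; after 7 days randomized, eight per group. iv dosing every 2 days at 0.5 or 1 mg/kg; vehicle 10% DMSO/5% Tween 80/85% saline; paclitaxel 10 mg/kg and CA-4 20 mg/kg references. Body weight every 2 days; killed after 21 days; organs fixed, paraffin-sectioned, H&E stained.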

MCF7 [3] = assay: Induction of apoptosis in human MCF7 cells assessed as early apoptotic cells at 2 nM measured after 24 hrs by Annexin V-FITC and PI staining based flow cytometry assay (reference value: 0.90%); format: functional
MCF7 [4] = assay: Induction of apoptosis in human MCF7 cells assessed as necrotic cells at 2 nM measured after 24 hrs in presence of DMBA by Annexin V-FITC and PI staining based flow cytometry assay (reference value: 0.9%); format: functional
Tubulin (Homo sapiens) = Tubulin (Homo sapiens) (UniProt P68371+Q9H4B7+P0DPH7+P68366+Q13509+Q71U36+P04350+Q3ZCM7+P07437+P68363+Q9BQE3+Q6PEY2+Q13885+Q9BVA1+Q9BUF5); assay: Induction of microtubule damage in human MCF7 cells incubated for 48 hrs by DAPI staining based immunofluorescence assay; format: cell-based; settings: dose 0.5-4 nM
How it was run: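 Blocked with goat serum for 20 min, probed with anti-β-tubulin for 2 h, fluorescent secondary antibody and DAPI nuclear stain, imaged by laser confocal microscopy.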

MCF7 [5] = assay: Induction of mitochondrial membrane potential loss in human MCF7 cells at 1 nM measured after 24 hrs by JC-1 staining based flow cytometry analysis (reference value: 3.01%); format: functional
MCF7 [6] = assay: Induction of apoptosis in human MCF7 cells assessed as late apoptotic cells at 0.5 nM measured after 24 hrs by Annexin V-FITC and PI staining based flow cytometry assay (reference value: 2.06%); format: functional
MCF7 [7] = assay: Inhibition of AhR signalling in human MCF7 cells assessed as reduction in AhR level incubated for 24 hrs by Western blot analysis; format: functional, cell-based; settings: dose 1-4 nM
How it was run: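 MCF-7 cells seeded 4 × 10⁵ per well, grown 24 h, then exposed to DMSO or 1, 2, 4 nM for 24 h; BAY 2416964 served as AhR antagonist reference. Lysates adjusted to 3 mg/mL protein by BCA, resolved on 4−20% SDS-PAGE, immunoblotted; AhR and CYP1A1 bands normalized to GAPDH. Three independent runs.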

MCF7 [8] = assay: Cell cycle arrest in human MCF7 cells assessed as increase in Cyclin B1 protein expression; settings: dose 1-4 nM
MCF7 [9] = assay: Induction of mitochondrial membrane potential loss in human MCF7 cells at 2 nM measured after 24 hrs by JC-1 staining based flow cytometry analysis (reference value: 3.01%); format: functional
MCF7 [10] = assay: Cell cycle arrest in human MCF7 cells assessed as decrease in Cdc2 protein expression; format: functional, cell-based; settings: dose 1-4 nM
How it was run: (§1)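 MCF-7 seeded 4 × 10⁵ per well for 24 h, then DMSO or compound at 1, 2, 4 nM for 24 h. Lysates protein-normalized to 3 mg/mL by BCA, resolved on 4–20% SDS-PAGE and immunoblotted. Bands quantified relative to β-actin (cell-cycle proteins) or GAPDH (apoptosis proteins); n = 3.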

MCF7 [11] = assay: Induction of apoptosis in human MCF7 cells assessed as increase in cleaved Caspase-3 protein expression at 1 to 4 nM; format: functional, cell-based; settings: dose 1-4 nM; how it was run: as §1
MCF7 [12] = assay: Cell cycle arrest in human MCF7 cells assessed as accumulation of cells at G2/M phase at 0.5 to 2 nM measured after 24 hrs by propidium iodide staining based flow cytometric analysis relative to control; format: functional; settings: dose 0.5-2 nM
How it was run: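 MCF-7 seeded 4 × 10⁵ per well for 24 h, treated with DMSO or 0.5, 1, 2 nM. Fixed in 75% ethanol at −20 °C for 12 h, stained with PI by cell-cycle kit, analysed by flow cytometry. Three runs.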

MCF7 [13] = assay: Antitumor activity against human MCF7 cells xenografted in BALB/c nude mouse assessed as decrease in tumor weight at 1 mg/kg, iv administered every 2 days for 21 days and measured every 2 days; format: functional; parameters: scale not given: the % may be the effect or the level left; settings: time 21 day
How it was run: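 MCF-7 cells (6 × 10⁶) injected subcutaneously into right flank of BALB/c nude mice; after 7 days animals randomized, eight per group. Dosing iv every 2 days for 21 days, vehicle 10% DMSO/5% Tween 80/85% saline. Tumor size and body weight recorded every 2 days; tumors excised and weighed at sacrifice.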

MCF7 [14] = assay: Induction of apoptosis in human MCF7 cells assessed as late apoptotic cells at 2 nM measured after 24 hrs by Annexin V-FITC and PI staining based flow cytometry assay (reference value: 2.06%); format: functional
MCF7 [15] = assay: Induction of apoptosis in human MCF7 cells assessed as necrotic cells at 0.5 nM measured after 24 hrs by Annexin V-FITC and PI staining based flow cytometry assay (reference value: 0.28%); format: functional
MCF7 [16] = assay: Induction of apoptosis in human MCF7 cells assessed as increase in cleaved Caspase-9 protein expression at 1 to 4 nM; format: functional, cell-based; settings: dose 1-4 nM; how it was run: as §1
MCF7 [17] = assay: Induction of apoptosis in human MCF7 cells assessed as late apoptotic cells at 2 nM measured after 24 hrs by Annexin V-FITC and PI staining based flow cytometry assay (reference value: 1.5%); format: functional
MCF7 [18] = assay: Antitumor activity against human MCF7 cells xenografted in BALB/c nude mouse assessed as increase in apoptotic cells at 1 mg/kg, iv administered every 2 days for 21 days by TUNEL staining based assay; format: functional, organism-based; settings: time 21.0 day
How it was run: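 Same subcutaneous MCF-7 nude-mouse xenografts dosed iv every 2 days for 21 days. Tumors then fixed, paraffin-embedded and sectioned. Apoptotic cells detected by TUNEL fluorescent staining with DNA counterstain; microvessel density measured by anti-CD31 immunohistochemistry.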

MCF7 [19] = assay: Induction of apoptosis in human MCF7 cells assessed as necrotic cells at 1 nM measured after 24 hrs by Annexin V-FITC and PI staining based flow cytometry assay (reference value: 0.28%); format: functional
MCF7 [20] = assay: Induction of apoptosis in human MCF7 cells assessed as viable cells at 2 nM measured after 24 hrs by Annexin V-FITC and PI staining based flow cytometry assay (reference value: 96.8%); format: functional; settings: read-out: Activity

For `Cc1nc(N(C)c2ccc3c(c2)cc(C)n3C)c2ccccc2n1`, the Activity (MCF7 [1]) was 24.7%, the IC50 (MCF-10A) was 9.3 nM and the Activity [2] was “Non-Toxic”. The Activity (MCF7 [3]) was 12.1%, the Activity (MCF7 [4]) was 5.6% and the Activity (Tubulin (Homo sapiens)) was “Dose-Dependent Effect”. For the same compound, the Activity (MCF7 [5]) was 6.49%, the Activity (MCF7 [6]) was 2.17% and the inhibition (MCF7 [7]) was “Dose-Dependent Effect”. The Activity (MCF7 [8]) was “Dose-Dependent Effect”, the Activity (MCF7 [9]) was 24.7% and the Activity (MCF7 [10]) was “Dose-Dependent Effect”. For the same compound, the Activity (MCF7 [11]) was “Active”, the Activity (MCF7 [12]) was 46.87% and the Activity (MCF7 [13]) was 81.1%. For the same compound, the Activity (MCF7 [14]) was 45.1%, the Activity (MCF7 [15]) was 0.52% and the Activity (MCF7 [16]) was “Active”. For the same compound, the Activity (MCF7 [17]) was 44.7%, the Activity (MCF7 [18]) was “Active” and the Activity (MCF7 [19]) was 3.27%. For the same compound, the viability at 0.002 µM (MCF7 [20]) was 38.3%.
